The results in this text go back to ChEMBL document CHEMBL1124433 (J Med Chem, 1989).

In assay [1] the test system is L1210. The assay can be described thus: Concentration that inhibits the proliferation of L1210 cells by 50%. The settings on record: Mus musculus. The class given is functional, cell-based. An outline of the steps: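 L1210 murine leukemia cells were incubated with drug at various concentrations for 60 min at 37 °C. Colonies were stained with tetrazolium and counted; cloning efficiency is 8-10%. IC50 is the drug concentration in the agar giving 50% fewer colonies.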

Assay [2] deals with L1210. The assay can be described thus: Non-protein associated single strand breaks, measured after cell lysis in the absence of proteinase K treatment at 2 uM concentration of the compound. It is filed as functional, Mus musculus. The method in brief: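 L1210 cells exposed to drug for 1 h, then alkaline elution. Cells lysed without proteinase K treatment to score single-strand breaks not bound to protein. Expressed as rad equivalents.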

Assay [3] relates to L1210. Put plainly: Protein associated single strand breaks, measured after cell lysis and proteinase K treatment at 2 uM concentration of the compound. The class given is functional, Mus musculus. The method in brief: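 L1210 cells exposed to drug for 1 h, then alkaline elution. Lysis followed by proteinase K treatment to score protein-associated single-strand breaks. Expressed as rad equivalents.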

Assay [4] deals with DNA topoisomerase 1 (Bos taurus). Put plainly: Concentration that produces 50% DNA cleavage mediated by DNA topoisomerase I; neg= negative is no enzyme mediated DNA cleavage at the highest conc tested at 50 uM.
Assay [5] concerns L1210. The assay can be described thus: Protein associated single strand breaks, measured after cell lysis and proteinase K treatment at 20 uM concentration of the compound. It is filed as functional, Mus musculus. An outline of the steps:
(§1)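 L1210 cells were exposed to compound for 1 h and DNA strand breaks were measured by alkaline elution, expressed as rad equivalents. Protein-associated breaks were read after cell lysis plus proteinase K treatment. Non-protein-associated breaks were read after lysis without proteinase K.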

Assay [6] relates to L1210. The assay can be described thus: Non-protein associated single strand breaks, measured after cell lysis in the absence of proteinase K treatment at 20 uM concentration of the compound. The class given is functional, Mus musculus. An outline of the steps:
as §1

Assay [7] concerns DNA topoisomerase 1 (Bos taurus). The assay can be described thus: Concentration that produces 50% DNA cleavage mediated by topoisomerase I; neg= negative is no enzyme mediated DNA cleavage at the highest conc tested at 50 uM.
Assay [8] deals with L1210. Put plainly: Protein associated single strand breaks, measured after cell lysis and proteinase K treatment at 35 uM concentration of the compound. It is filed as functional, Mus musculus. An outline of the steps: as §1
Assay [9] deals with L1210. The assay can be described thus: Non-protein associated single strand breaks, measured after cell lysis in the absence of proteinase K treatment at 3.5 uM concentration of the compound. The class given is functional, Mus musculus. An outline of the steps:
as §1

In assay [10] the test system is L1210. Put plainly: Non-protein associated single strand breaks, measured after cell lysis in the absence of proteinase K treatment at 35 uM concentration of the compound. It is filed as functional, Mus musculus. The method in brief: as §1
Assay [11] has as its system L1210. The assay can be described thus: Non-protein associated single strand breaks, measured after cell lysis in the absence of proteinase K treatment at 10 uM concentration of the compound. It is filed as functional, Mus musculus. An outline of the steps:
as §1

Assay [12] relates to L1210. The assay can be described thus: Protein associated single strand breaks, measured after cell lysis and proteinase K treatment at 10 uM concentration of the compound. It is filed as functional, Mus musculus. An outline of the steps: as §1
Assay [13] deals with DNA topoisomerase 1 (Bos taurus). Put plainly: Concentration that produces 50% DNA cleavage mediated by DNA topoisomerase I.

The IC50 is the concentration that inhibits the measured activity by half. For the compound `CC[C@@]1(O)C(=O)OCc2c1cc1n(c2=O)Cc2cc3ccccc3nc2-1` [CAMPTOTHECIN], it took 14 nM to reach half-maximal inhibition with L1210 [1] (IC50). For the same compound, the Radiation equivalent in the assay on L1210 [2] is given as 240; in the assay with L1210 [3], 342.

`CC[C@H]1C(=O)OCc2c1cc1n(c2=O)Cc2cc3ccccc3nc2-1` registered a 50% inhibitory concentration (IC50) with L1210 [1] of 590 nM. Moreover, in [4], the CC50 result was “Negative”.

For the compound `C=C1CC(CC)(c2cc3n(c(=O)c2C)Cc2cc4ccccc4nc2-3)OC1=O` (configuration not stated), 94 nM corresponded to half-maximal inhibition with L1210 [1] (IC50). Moreover, the Radiation equivalent is listed as <100 in the assay on L1210 [2], <100 with L1210 [3], <100 in the assay on L1210 [5] and 1360 in the assay with L1210 [6]. The CC50 result in assay [7] was “Negative”.

As for `CC[C@@]1(OC(C)=O)C(=O)OCc2c1cc1n(c2=O)Cc2cc3ccccc3nc2-1`, the IC50 in the assay on L1210 [1] stood at 390 nM. Also, in assay [4], the CC50 result is “Negative”.

In the case of `CCC1OC(=O)c2c1cc1n(c2=O)Cc2cc3ccccc3nc2-1` (configuration not stated), the IC50 in the assay with L1210 [1] was > 5900 nM. In [4], the CC50 entry was “Negative”.

`O=C1OCc2c1cc1n(c2=O)Cc2cc3ccccc3nc2-1`: in the assay on L1210 [1], the IC50 is > 5900 nM. Also, the CC50 result in assay [4] is “Negative”.

As for `O=c1c2cocc2c(O)c2n1Cc1cc3ccccc3nc1-2`, the Radiation equivalent was <100 with L1210 [8], 175 in the assay on L1210 [9] and 1000 with L1210 [10]. This compound also showed an IC50 in the assay on L1210 [1] of 92 nM. In [4], the CC50 result is “Negative”.

Regarding `CC[C@]1(O)c2cc3n(c(=O)c2COC1O)Cc1cc2ccccc2nc1-3` (some centres not stated), the IC50 in the assay with L1210 [1] worked out at 2700 nM. For the same compound, the Radiation equivalent in the assay on L1210 [11] and with L1210 [12] was <100 throughout. Further, in assay [4], the CC50 result was “Negative”.

In assay [13], `CC[C@@](O)(C(=O)NC(C)C)c1cc2n(c(=O)c1CO)Cc1cc3ccccc3nc1-2` displayed a CC50 of 5000 nM.

The compound `CC[C@@](O)(C(=O)O)c1cc2n(c(=O)c1CO)Cc1cc3ccccc3nc1-2` yielded an IC50 in the assay on L1210 [1] of 14 nM. The same compound had a CC50 in assay [13] of 900 nM.

As for `CCC1(O)OCc2c1cc1n(c2=O)Cc2cc3ccccc3nc2-1` (configuration not stated), the IC50 in the assay with L1210 [1] was > 5900 nM. Besides, in [7], the CC50 result was “Negative”.

Consider `CC[C@@]1(O)C(=O)NCc2c1cc1n(c2=O)Cc2cc3ccccc3nc2-1`, for which the IC50 in the assay with L1210 [1] was > 2000 nM. Further, the Radiation equivalent in the assay with L1210 [11] and with L1210 [12] was <100 in each case. In assay [4], the CC50 entry is “Negative”.

In the assay with L1210 [1], `CC[C@@]1(O)C(=O)SCc2c1cc1n(c2=O)Cc2cc3ccccc3nc2-1` registered an IC50 of 2900 nM. Further, the CC50 entry in assay [7] was “Negative”.
